Rev-erbA mod – Rev-erb alpha (human) modulation; P20393; hit rate 0.79% among 370,000; Rev-erbα–FITC-DNA binding, fluorescence polarization, 90 min; activity, % at 10 µM;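 active = activity above about 14%, limit read from the data; passing the limit was not always enough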;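 note: 0% = DMSO wells with 35 nM protein and 100% = DMSO wells with 750 nM protein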
Target sequence (P20393 whole entry, looked up): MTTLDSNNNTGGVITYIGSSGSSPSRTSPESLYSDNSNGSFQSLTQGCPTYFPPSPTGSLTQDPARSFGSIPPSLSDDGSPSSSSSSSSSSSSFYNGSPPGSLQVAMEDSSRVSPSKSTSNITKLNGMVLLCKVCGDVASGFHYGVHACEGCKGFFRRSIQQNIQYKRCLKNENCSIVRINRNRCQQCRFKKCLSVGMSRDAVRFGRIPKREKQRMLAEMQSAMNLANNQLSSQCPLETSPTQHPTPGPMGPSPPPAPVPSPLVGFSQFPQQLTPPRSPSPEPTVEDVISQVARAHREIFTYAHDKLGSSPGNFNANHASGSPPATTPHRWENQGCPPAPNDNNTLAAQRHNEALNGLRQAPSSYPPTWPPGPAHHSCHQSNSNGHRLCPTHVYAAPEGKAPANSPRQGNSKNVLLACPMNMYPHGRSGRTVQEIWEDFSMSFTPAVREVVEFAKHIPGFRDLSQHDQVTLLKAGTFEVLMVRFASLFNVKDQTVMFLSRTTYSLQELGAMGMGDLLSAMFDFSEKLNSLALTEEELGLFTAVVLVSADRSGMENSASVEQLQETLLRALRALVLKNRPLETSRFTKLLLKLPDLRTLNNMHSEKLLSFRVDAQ
beta cell repl – induces beta-cell replication in MIN6 cells. MIN6 cells proliferation, ATPlite luminescence, 48 h; cells starved in 0.2% serum; 100% = growth in 10% serum. proliferation, % at 10 µM. hit rate 0.29% among 330,000;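 active = compounds whose signal lies at least 3.5 SD above the mean of all wells on their plate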;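 note: 0% = DMSO-treated cells in low-serum medium and 100% = 10% serum control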
PG9 binder – PG9 antibody binding by small molecule; TR-FRET gp120-PG9 antibody binding; inhibition, % at 6.7 µM; hit rate 0.43% among 360,000; in the data active = inhibition above about 8.5%
TAG inh – reduces triacylglycerol accumulation in H9c2 cells | hit rate 0.66% among 230,000 | inhibition, % at 12.5 µM | Nile Red lipid (TAG) fluorescence; cells loaded with 200 µM oleic acid;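 active = pattern-corrected inhibition of lipid staining of at least 50% with the nuclear-stain viability signal not falling by more than 50%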;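 note: 0% = DMSO wells and 100% = triacsin C control wells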
hiPSC survival – hiPSC single-cell survival enhancement | ATPlite luminescence; 100% = ROCK inhibitor wells, 0% = DMSO | survival enhancement, % at 20 µM | hit rate 0.044% among 360,000 | AID 602274; in the data active = survival enhancement above about 18%;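 note: cells exposed to compounds for 16 hours before the ATP read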
T cruzi repl – blocks replication of Trypanosoma cruzi | T. cruzi beta-gal in NIH3T3, luminescence, 90 h | inhibition, % (concentration not given with the values) | hit rate 1.4% among 300,000 | AID 1885;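 active = mean inhibition across valid replicates above about 55%, limit read from the data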;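 note: signal also drops with host cell toxicity which is not excluded here; 0% = plate median of DMSO wells and 100% = zero luminescence signal; higher percent means less beta-gal luminescence so fewer parasites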
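Assay system: NIH/3T3 fibroblasts plus reporter T. cruzi. Amount: NIH/3T3 cells, 5,000 per well. Buffer or medium: DMEM, 2% fetal bovine serum. Doses: compound pinned at 50 nL/well, DMSO. Schedule: ≥90 h infection period, 3 h prior cell attachment. Signal: luminescent β-galactosidase signal after 60 min lysis. Read-out: parasite load inhibition, %.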
Rev-erbA confirm – confirmation of modulators of human Rev-erb alpha DNA binding; shares compounds with Rev-erbA mod; Rev-erb alpha FITC-DNA binding, fluorescence polarization, 90 min; activation, % at 25 µM; hit rate 61% among 3,000; AID 1259319;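 active = activation at or above a set limit, or at least 3 SD above the negative control mean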;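 note: 0% = 35 nM protein with DMSO and 100% = 750 nM protein high control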
RORg DNA counter – counter-screen for Rev-erb alpha modulators: RORgamma DNA binding; shares compounds with Rev-erbA mod; purified RORgamma protein-FITC-DNA binding, fluorescence polarization; IC50, µM; hit rate 8% among 910;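 active = Compounds whose fitted half-maximal concentration for disrupting protein-DNA binding is below 10 micromolar; the record names Rev-erb in its text, so the target is in doubt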
The depositor's hits bear a star; i = inactive; · = no result given. Hits are enriched below; roughly 2.9% of the tested compounds scored in any of these assays.

SMILES	Rev-erbA mod	beta cell repl	PG9 binder	TAG inh	hiPSC survival	T cruzi repl	Rev-erbA confirm	others
COc1ccc(OC)c(-c2cc(C(=O)Nc3cc(C)on3)no2)c1	21*	-3	3	·	4	10	16
O=c1[nH]c(=O)n(CCc2ccc(F)cc2)c(O)c1C=NCc1ccc2c(c1)OCO2	21*	0	-2	-4	-1	-16	26*
O=C(Cn1ccc([N+](=O)[O-])n1)NCC1CCCO1 (stereo unspecified)	-7	-4	0	·	0	-8	·
CC1(C)Cc2c(c(N3CCCC3)nc3sc(C(=O)Nc4ccccc4)c(N)c23)CO1	50*	1	1	·	0	35	44*	RORg DNA counter=i
CCOC(=O)C1=C(C#N)C(C(=O)OCC)c2ncccc21 (stereo unspecified)	34*	·	2	4	-1	·	22*
Cc1nn(Cc2ccc(Cl)cc2)c(C)c1NC(=O)CSc1nc2c(c(C(F)(F)F)n1)CCc1ccccc1-2	32*	-2	0	·	-2	60*	25*
N#Cc1ccc(Cn2ccc3ccc(-c4ccc5ccn(C(=O)C6CCCCC6)c5c4)cc32)cc1	36*	·	·	·	·	·	18*
Brc1nc(-c2ccccc2)nc(-c2ccccc2)c1Br	65*	-4	0	27	0	-13	685*	RORg DNA counter=i
COc1ccc(/C=C2/SC(=O)N(CC(=O)Nc3cc(C)on3)C2=O)cc1OC	49*	0	-5	·	3	-5	27*
CCOc1ccc(NC(=O)C(C)N2C(=O)c3ccccc3S2(=O)=O)cc1 (stereo unspecified)	2	-4	1	12	0	-1	·
CCN(CC)C(=O)c1ccc2c(=O)n(Cc3cccc(Br)c3)c(=S)[nH]c2c1	33*	-5	3	·	·	6	13
Cn1cnc(S(=O)(=O)N2CCc3ccccc32)c1	-1	-2	-1	-8	-2	-22	·
COc1c(O)cccc1[C@@H](O)C1CCN(CCc2ccc(F)cc2)CC1	19*	0	1	-16	-1	3	6
CCOc1ccc2nc(SCC#N)c(C#N)cc2c1	39*	-4	-6	-5	2	23	24*
Cc1nc(SCC(=O)Nc2ccccc2C(F)(F)F)c(C#N)c(C)c1CC(=O)c1ccc(Br)cc1	43*	-3	1	·	·	27	7
COC(=O)[C@]12CCCCC=C1N(Cc1cccc3ccccc13)C(=O)[C@H](CC(=O)NCc1cccs1)C2	16*	·	0	·	0	·	3
CCN(CC)c1ccc(/C=N/NC(=O)OC)c(O)c1	-4	-3	-12	-2	-1	·	·
CCN1CCn2c1nc(N1CCCCC1)nc2=O	3	-3	0	·	1	41	·
COc1ccc(COc2cc(-c3cccc(OC)c3)nc3ccc(NC(=O)c4ccc(C)cc4)cc23)cc1	0	-7	-1	28	-2	23	·
Cc1ccccc1Cn1cc(S(=O)(=O)c2ccc(C(C)C)cc2)c(=O)c2cc3c(cc21)OCO3	40*	0	0	8	0	43	21*
NS(=O)(=O)c1ccc(CCNC(=O)c2cc3ccccc3s2)cc1	23*	-3	-1	·	0	-14	6
CC1CC(C)CN(S(=O)(=O)c2ccc(NC(=O)C3CC(=O)N(Cc4ccccc4)C3)cc2)C1 (stereo unspecified)	11	-4	0	·	0	-16	·
COc1ccc(OCc2nc3ccccc3[nH]2)cc1	-3	-4	0	·	-2	-14	·
O=S(=O)(c1ccccc1)c1nnn2c1nc(NC1CCN(Cc3ccccc3)CC1)c1cc(Cl)ccc12	25*	-7	-1	·	0	21	0
CCN(Cc1ccncc1)Cc1c(O)ccc2ccccc12	0	·	2	4	0	·	·
SMILES	Rev-erbA mod	beta cell repl	PG9 binder	TAG inh	hiPSC survival	T cruzi repl	Rev-erbA confirm	others
Clc1ccc(/C=C/c2nc3ccccc3[nH]2)cc1	-1	-6	1	·	-4	33	·
O=C(CSc1nnc(-c2ccc(S(=O)(=O)N3CCOCC3)cc2)o1)c1ccccc1F	21*	0	0	·	-3	-7	10
CCOC(=O)c1c(-c2ccccc2)csc1NC(=O)/C(C#N)=C/c1ccc(O)c(OC)c1	26*	·	2	·	0	8	36*	RORg DNA counter=>40
C/C(=N/NS(=O)(=O)c1cc(C)ccc1C)c1c[nH]c2ccccc12	2	-2	-2	-12	0	13	·
O=C(COc1ncnc2c(Cl)cc(Cl)cc12)NC1CCCCCC1	30*	0	-1	3	5	2	32*	RORg DNA counter=1.3*
COc1ccc(C(=O)NC(=S)N(C)C2CCCCC2)cc1	-2	-4	-2	-1	0	·	·
COc1ccc(-c2cc(-c3ccccc3)nc(SCC(=O)Nc3ncc(C)s3)c2C#N)cc1	39*	-3	3	·	-1	41	7
Cc1ccc(C)c2nc(SCC(=O)N3CCCc4ccccc43)c(C#N)cc12	61*	-2	-1	13	-2	-6	72*	RORg DNA counter=>40
Cc1cccc(Oc2coc3cc(O)ccc3c2=O)c1	2	0	0	·	0	-20	·
CC(OC(=O)c1ccc2c(c1)OCO2)C(=O)NC1CCCCC1C (stereo unspecified)	-1	2	0	-5	0	·	·
COc1ccc(C(=O)O)cc1S(N)(=O)=O	4	4	-1	-3	0	-11	·
Fc1ccc(-c2nc3c(Cl)cc(C(F)(F)F)cn3c2Cl)cc1	35*	-4	1	3	-2	-1	19*
CCOC(=O)C1CCCN(CC(=O)NC2=Nc3ccccc3N=C(C)C2c2ccccc2)C1 (stereo unspecified)	-2	-3	0	-26	1	3	·
COc1cc2c3c(c1)C1(C(=O)N3C(C)(C)C=C2C)C(C#N)=C(N)Oc2cc(C)oc(=O)c21 (stereo unspecified)	-5	·	0	-9	1	44	·
CCC(=O)N1CCN(c2nc(CC)nc3sc4c(c23)CCCC4)CC1	3	-3	0	·	1	8	·
Cc1c(NC(=O)C2CCCN(S(=O)(=O)c3c(C(C)C)cc(C(C)C)cc3C(C)C)C2)c(=O)n(-c2ccccc2)n1C (stereo unspecified)	28*	·	·	·	·	·	24*
O=C(Nc1ccc(F)cc1F)C1CCN(c2ncnc3c2sc2cccc(F)c23)CC1	33*	-6	0	8	0	-21	27*

Screens deposited in PubChem by several laboratories.
